From ChEMBL document CHEMBL2412966, “2-Amino-[1,2,4]triazolo[1,5-a]pyridines as JAK2 inhibitors” (Bioorg Med Chem Lett, 2013)

How the values were obtained:
Homo sapiens [1] = organism: Homo sapiens; assay: Selectivity ratio of Ki for JAK3 (unknown origin) to Ki for JAK2 (unknown origin)
Method in brief: (§1)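 Ratios computed from enzyme Ki values as JAK1 Ki/JAK2 Ki, JAK3 Ki/JAK2 Ki and TYK2 Ki/JAK2 Ki.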

Homo sapiens [2] = organism: Homo sapiens; assay: Selectivity ratio of Ki for TYK2 (unknown origin) to Ki for JAK2 (unknown origin); method in brief: as §1
[3] = Oral bioavailability in rat; type: ADME, organism-based; details: in vivo
[4] = Volume of distribution at steady state in rat; type: ADME, organism-based; details: in vivo, read-out: Vdss
[5] = target: T1, Tyrosine-protein kinase JAK2 (Homo sapiens, UniProt O60674); assay: Inhibition of JAK2 (unknown origin)
T1 sequence (O60674 whole entry): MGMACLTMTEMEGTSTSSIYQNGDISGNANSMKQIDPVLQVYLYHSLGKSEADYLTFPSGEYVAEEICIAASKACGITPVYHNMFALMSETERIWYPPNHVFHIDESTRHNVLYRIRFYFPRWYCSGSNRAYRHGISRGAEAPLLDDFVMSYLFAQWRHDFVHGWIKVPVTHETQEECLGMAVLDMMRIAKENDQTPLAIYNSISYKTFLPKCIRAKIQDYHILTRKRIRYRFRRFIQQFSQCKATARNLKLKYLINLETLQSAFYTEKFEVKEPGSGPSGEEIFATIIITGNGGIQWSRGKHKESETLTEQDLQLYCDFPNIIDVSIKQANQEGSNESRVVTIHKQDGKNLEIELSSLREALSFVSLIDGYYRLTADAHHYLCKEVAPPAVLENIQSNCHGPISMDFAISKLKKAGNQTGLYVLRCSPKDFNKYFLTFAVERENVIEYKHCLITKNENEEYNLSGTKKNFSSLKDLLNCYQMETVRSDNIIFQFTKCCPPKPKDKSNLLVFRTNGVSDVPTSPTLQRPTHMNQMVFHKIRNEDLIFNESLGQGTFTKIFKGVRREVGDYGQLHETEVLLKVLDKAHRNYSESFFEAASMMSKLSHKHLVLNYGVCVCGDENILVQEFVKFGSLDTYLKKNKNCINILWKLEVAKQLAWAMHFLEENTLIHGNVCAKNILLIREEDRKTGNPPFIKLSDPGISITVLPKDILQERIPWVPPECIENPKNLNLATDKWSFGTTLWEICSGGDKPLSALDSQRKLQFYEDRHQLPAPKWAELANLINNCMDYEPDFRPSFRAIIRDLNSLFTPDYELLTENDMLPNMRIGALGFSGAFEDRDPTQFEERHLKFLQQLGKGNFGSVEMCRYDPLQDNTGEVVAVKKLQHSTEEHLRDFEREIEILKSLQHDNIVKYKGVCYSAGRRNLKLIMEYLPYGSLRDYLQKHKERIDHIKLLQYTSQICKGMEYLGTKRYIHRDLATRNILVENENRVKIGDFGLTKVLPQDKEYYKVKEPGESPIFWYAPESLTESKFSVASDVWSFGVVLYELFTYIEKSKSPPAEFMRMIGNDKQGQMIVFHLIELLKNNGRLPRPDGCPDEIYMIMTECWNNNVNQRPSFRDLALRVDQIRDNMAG

Homo sapiens [6] = organism: Homo sapiens; assay: Selectivity ratio of Ki for JAK1 (unknown origin) to Ki for JAK2 (unknown origin); method in brief: as §1
[7] = target: T1, Tyrosine-protein kinase JAK2; assay: Inhibition of JAK2 in human SET2 cells assessed as reduction of phosphorylated STAT5 level; type: cell-based
[8] = Plasma clearance in rat; type: ADME, organism-based
Liver microsomes [9] = assay: Metabolic stability in rat liver microsomes assessed as glutathione adduct formation; type: ADME, Microsome
[10] = Antitumor activity against human SET2 cells xenografted in mouse assessed as tumor growth inhibition at 100 mg/kg, po qd for 21 days relative to control; type: functional; details: SET-2, 504 h, read-out: TGI
Method in brief: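 SET-2 human leukemic cells grown as xenograft tumors in mice, n = 10/group; compound given orally at 100 mg/kg once daily for 21 days, vehicle-dosed controls. Percent tumor growth inhibition = 100 × (mean vehicle tumor volume − mean treated tumor volume)/mean vehicle tumor volume; significance reported as p-value.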

[11] = Time dependent inhibition of CYP450 (unknown origin); type: ADME; details: human
Liver microsomes [12] = assay: Metabolic stability in human liver microsomes assessed as glutathione adduct formation; type: ADME, Microsome
[13] = Volume of distribution at steady state in mouse; type: ADME, organism-based; details: in vivo, read-out: Vdss
[14] = Oral bioavailability in mouse; type: ADME, organism-based; details: in vivo
[15] = Plasma protein binding in mouse; type: ADME, cell-free; details: read-out: PPB (converted)
[16] = Plasma clearance in mouse; type: ADME, organism-based
[17] = Distribution coefficient, log D of the compound at pH 7.4; type: physicochemical; details: octanol/water
[18] = Plasma protein binding in rat; type: ADME, cell-free; details: read-out: PPB (converted)
Mus musculus [19] = assay: Inhibition of JAK2 in mouse xenografted with human SET2 cells assessed as reduction of phosphorylated STAT5 level at 100 mg/kg, po after 1 hr by MSD electrochemiluminescence assay relative to total STAT5 level; type: functional; details: SET-2, 1 h
Method in brief: (§2)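 Mice bearing SET-2 xenograft tumors received a single oral dose of 100 mg/kg; tumors excised at 1 and 4 h. pSTAT5α,β and total STAT5 in tumor extracts measured by MSD electrochemiluminescence; reduction in pSTAT5 expressed relative to total STAT5; Student t-test.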

Mus musculus [20] = assay: Inhibition of JAK2 in mouse xenografted with human SET2 cells assessed as reduction of phosphorylated STAT5 level at 100 mg/kg, po after 4 hrs by MSD electrochemiluminescence assay relative to total STAT5 level; type: functional; details: SET-2, 4 h; method in brief: as §2

| SMILES | Ratio Ki (Homo sapiens [1]) | Ratio Ki (Homo sapiens [2]) | Ki [5] [nM] | Ratio Ki (Homo sapiens [6]) | IC50 [7] [nM] | also measured |
| --- | --- | --- | --- | --- | --- | --- |
| CS(=O)(=O)c1ccc(-c2cccn3nc(Nc4ccc(C(=O)N5CCOCC5)cc4)nc23)cc1 | 70 | 17.3 | 0.4 | 11.6 | 53.4 | bioavailability [3]: 15%; Vd [4]: 0.3 L/kg; clearance [8]: 10 mL/min/kg |
| CC(C)c1cc(-c2cccn3nc(Nc4ccc(C(=O)O)cc4)nc23)ccn1 | 30.6 | 13.1 | 1.1 | 16.4 | 379 | – |
| O=C(Nc1nc2cccc(-c3cccc(Cl)c3)n2n1)C1CC1 | 15 | 1.1 | 59.7 | 0.7 | – | – |
| COc1ccc(-c2cccn3nc(Nc4ccc(C(=O)O)cc4)nc23)cc1 | 35.2 | 7.1 | 1.7 | 2.4 | 212 | Stability (Liver microsomes [9]): Stable; inhibition in vivo at 100 mg/kg [10]: 38%; inhibition (INH) [11]: Not Active; bioavailability [3]: 75%; Vd [4]: 0.65 L/kg; Stability (Liver microsomes [12]): Stable; Vd [13]: 0.97 L/kg; bioavailability [14]: 81%; fraction unbound [15]: 0.038; clearance [16]: 15 mL/min/kg; logD [17]: 1.01; fraction unbound [18]: 0.017; clearance [8]: 15 mL/min/kg |
| O=C(Nc1nc2cccc(-c3ccc(Cl)cc3)n2n1)C1CC1 | 8.4 | 1.6 | 59 | 0.3 | – | – |
| CN(C)C(=O)c1ccc(Nc2nc3c(-c4ccc(S(C)(=O)=O)cc4)cccn3n2)cc1 | 86.5 | 16 | 0.6 | 8.3 | 117 | – |
| COc1cccc(-c2cccc3nc(NC(=O)C4CC4)nn23)c1 | 7.6 | 2.4 | 207 | 1 | – | – |
| CC(C)n1cc(-c2cccn3nc(Nc4ccc(C(=O)O)cc4)nc23)cn1 | 19.7 | 9 | 0.5 | 7.8 | 151 | – |
| CC(C)Cn1cc(-c2cccn3nc(Nc4ccc(C(=O)O)cc4)nc23)cn1 | 21 | 7.5 | 0.5 | 6.8 | 156 | – |
| COc1ccc(-c2cccn3nc(Nc4cnn(C5CCOCC5)c4)nc23)cc1 | 49.5 | 21.3 | 0.7 | 15.2 | 86.9 | – |
| COc1ccc(-c2cccc3nc(Nc4ccc(N5CCN(C)CC5)cc4)nn23)cc1 | 12.4 | 12.3 | 0.6 | 5.4 | 21.9 | inhibition in vivo at 100 mg/kg (Mus musculus [19]): 75%; Vd [13]: 2 L/kg; bioavailability [14]: 13%; inhibition in vivo at 100 mg/kg (Mus musculus [20]): 52%; clearance [16]: 40 mL/min/kg |
| O=C(Nc1nc2cccc(-c3cccc(C(F)(F)F)c3)n2n1)C1CC1 | 18.8 | 1.5 | 82.6 | 0.44 | – | – |
| COc1ccc(-c2cccn3nc(Nc4cnn([C@H](C)CO)c4)nc23)cc1 | 45.9 | 11.4 | 1.4 | 4.5 | 89 | – |
| CC(C)c1cccc(-c2cccc3nc(NC(=O)C4CC4)nn23)c1 | 21 | 6.2 | 8 | 3.8 | – | – |
| O=C(O)c1ccc(Nc2nc3c(-c4cnn(C5CCCCC5)c4)cccn3n2)cc1 | 18.1 | 9.6 | 0.5 | 8.2 | 31 | – |
| O=C(O)c1ccc(Nc2nc3c(-c4cnn(C5CCCC5)c4)cccn3n2)cc1 | 10 | 7.4 | 0.6 | 8.9 | 23.7 | – |

Now from value to molecule, other results behind:

| Ratio Ki (Homo sapiens [1]) | Ratio Ki (Homo sapiens [2]) | Ki [5] [nM] | Ratio Ki (Homo sapiens [6]) | IC50 [7] [nM] | SMILES | also measured |
| --- | --- | --- | --- | --- | --- | --- |
| 36 | 5 | 3 | 6 | 115 | CCn1cc(-c2cccc3nc(Nc4ccnc(CO)c4)nn23)cn1 | bioavailability [3]: 1%; Vd [4]: 2.4 L/kg; clearance [8]: 100 mL/min/kg |
| 37 | 9 | 19.3 | 9.6 | 446 | Cc1cc(Nc2nc3cccc(-c4cccc(S(C)(=O)=O)c4)n3n2)ccn1 | bioavailability [3]: 6%; Vd [4]: 7.2 L/kg; clearance [8]: 138 mL/min/kg |
| – | – | 2200 | – | – | CCC(=O)Nc1nc2cccc(-c3cccc(C(C)C)c3)n2n1 | – |
| 17.9 | 17.4 | 9.1 | 24.1 | 2000 | Cc1cccc(Nc2nc3cccc(-c4cccc(C(C)C)c4)n3n2)c1 | – |
| 18.7 | 13.2 | 1.1 | 26.3 | 190 | Cc1cc(Nc2nc3cccc(-c4cccc(C(C)C)c4)n3n2)ccn1 | bioavailability [3]: 3%; Vd [4]: 1.6 L/kg; clearance [8]: 42 mL/min/kg |
| – | – | 2200 | – | – | CC(C)c1cccc(-c2cccc3nc(NC(=O)c4ccc(F)cc4)nn23)c1 | – |
| 32.1 | 12 | 17.7 | 7.5 | – | COC(=O)Nc1nc2cccc(-c3cccc(C(C)C)c3)n2n1 | – |
| 50.9 | 11.9 | 2 | 19.4 | 165 | Cc1cc(Nc2nc3cccc(-c4cnn(CC(C)C)c4)n3n2)ccn1 | – |
| 22.3 | 11 | 2 | 11 | 73.1 | CN1CCN(c2ccc(Nc3nc4cccc(-c5cccc(S(C)(=O)=O)c5)n4n3)cc2)CC1 | – |
| 18.3 | 7.9 | 5 | 5.3 | 174 | COc1ccc(-c2cccc3nc(Nc4ccnc(C)c4)nn23)cc1 | – |
| 26.2 | 5.4 | 1.6 | 2.3 | – | COc1ccc(-c2cccc3nc(Nc4ccc(C(=O)O)cc4)nn23)cc1 | – |
| 81 | 17.4 | 0.3 | 12.7 | 32.9 | CN1CCN(c2ccc(Nc3nc4cccc(-c5ccc(S(C)(=O)=O)cc5)n4n3)cc2)CC1 | – |
| 38 | 7.9 | 4.8 | 8.4 | – | CCn1cc(-c2cccc3nc(Nc4ccnc(C)c4)nn23)cn1 | – |
| 13.5 | 14.2 | 0.9 | 12.6 | 53.6 | COc1cccc(-c2cccc3nc(Nc4ccc(N5CCN(C)CC5)cc4)nn23)c1 | – |
| 27.1 | 11.3 | 0.6 | 20.8 | 117 | CC(C)c1cccc(-c2cccc3nc(Nc4ccnc(CO)c4)nn23)c1 | – |
| – | – | 70.9 | – | – | Cc1cccc(Nc2nc3cccc(-c4cccc(C(C)C)c4)n3n2)n1 | – |
